Calls of active or inactive are those of the source. The calls are words filed in the database; no cut-off is given here.
Key:
[1] = test system: Human immunodeficiency virus 1; assay: In vitro integration activity provided by preintegration complexes isolated from HIV-infected cells; format: functional
Procedure, shortened: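 Preintegration complexes were made with biologically inactivated HIV-based vectors and isolated from infected cells. They integrate their endogenously synthesized viral cDNA into an added target DNA, read out by microtiter plate assay over a range of compound concentrations.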

[2] = test system: Molluscum contagiosum virus; assay: DNA cleavage and religation activity tested by the inhibition of the type 1B topoisomerase of molluscum contagiosum virus (MCV) at a concentration of 200 uM; NA is Not Active.; format: functional
Procedure, shortened: (§1)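 MCV type 1B topoisomerase counterscreen in microtiter plate format, reading DNA cleavage and religation; compounds tested up to 200 uM.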

[3] = HeLa cell cytotoxicity by MTT cytotoxicity assay; format: cell-based; details: human, HeLa cells; read-out: LD50 (the source's name)
Procedure, shortened: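 HeLa cells in culture exposed to a range of compound concentrations; viability read by MTT assay.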

[4] = test system: Molluscum contagiosum virus; assay: DNA relaxation activity tested by the inhibition of the type 1B topoisomerase of molluscum contagiosum virus (MCV) at a concentration of 200 uM; NA is Not Active.; format: functional
Procedure, shortened: (§2)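 MCV type 1B topoisomerase counterscreen reading DNA relaxation, with products analysed on gels.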

[5] = test system: Integrase (Human immunodeficiency virus 1); assay: Compound was tested in vitro against strand -transfer (ST) activity in the presence of Mg2+ as the cationic cofactor at a concentration of 200 uM; NA is Not Active.
[6] = test system: Integrase (Human immunodeficiency virus 1); assay: Inhibition of 3'-processing (TC) in the presence of Mn2+ in vitro
[7] = test system: Integrase (Human immunodeficiency virus 1); assay: Inhibition of strand -transfer (ST) activity in the presence of Mn2+
[8] = test system: Molluscum contagiosum virus; assay: DNA relaxation activity tested by the inhibition of the Type 1B topoisomerase of molluscum contagiosum virus (MCV); format: functional
Procedure, shortened: (§3)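 Type 1B topoisomerase of molluscum contagiosum virus tested as a counterscreen. Supercoiled DNA relaxation was analysed on gels.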

[9] = target: T1, Topoiomerase 1B (Molluscum contagiosum virus subtype 1) (UniProt Q98254); assay: (§4) DNA cleavage and religation activity as inhibition of type 1B topoisomerase of molluscum contagiosum virus (MCV); format: functional
T1 sequence (whole entry): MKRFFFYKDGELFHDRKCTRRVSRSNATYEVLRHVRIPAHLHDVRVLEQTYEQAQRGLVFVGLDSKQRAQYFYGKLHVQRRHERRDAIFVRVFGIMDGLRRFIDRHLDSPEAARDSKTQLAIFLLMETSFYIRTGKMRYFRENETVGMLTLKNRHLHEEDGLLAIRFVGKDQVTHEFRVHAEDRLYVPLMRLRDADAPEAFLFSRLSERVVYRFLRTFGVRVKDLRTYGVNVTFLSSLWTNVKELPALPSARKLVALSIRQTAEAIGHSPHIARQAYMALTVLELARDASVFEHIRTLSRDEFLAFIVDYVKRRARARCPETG
Procedure, shortened: (§5)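 Type 1B topoisomerase of molluscum contagiosum virus tested as a counterscreen in a microtiter plate format that reads out DNA cleavage and religation.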

[10] = test system: Integrase (Human immunodeficiency virus 1); assay: Tested in vitro against strand -transfer (ST) activity in the presence of Mg2+ as the cationic cofactor
[11] = target: T2, Topoiomerase 1B (Molluscum contagiosum virus subtype 1, UniProt Q98254); assay: as §4; format: functional; procedure, shortened: as §5
T2 sequence (Q98254 whole entry): T1 sequence (whole entry)

[12] = test system: Integrase (Human immunodeficiency virus 1); assay: Compound was tested in vitro against strand -transfer (ST) activity in the presence of Mn2+ at a concentration of 200 uM; NA is Not Active.
[13] = test system: Integrase (Human immunodeficiency virus 1); assay: Compound was tested in vitro against 3''-processing (TC) in the presence of Mn2+ at a concentration of 200 uM; NA is Not Active.
[14] = test system: Molluscum contagiosum virus; assay: DNA cleavage and religation activity tested by the inhibition of the type 1B topoisomerase of molluscum contagiosum virus (MCV)at a concentration of 200 uM; NA is Not Active.; format: functional; procedure, shortened: as §1
[15] = test system: Molluscum contagiosum virus; assay: DNA relaxation activity tested by the inhibition of the type 1B topoisomerase of molluscum contagiosum virus (MCV)at a concentration of 200 uM; NA is Not Active.; format: functional, organism-based; procedure, shortened: as §3
[16] = test system: Molluscum contagiosum virus; assay: DNA relaxation activity tested by the inhibition of the type 1B topoisomerase of molluscum contagiosum virus (MCV)at a concentration of 500 uM; NA is Not Active.; format: functional, organism-based; procedure, shortened: as §2
[17] = test system: Integrase (Human immunodeficiency virus 1); assay: Compound was tested in vitro against 3'-processing (TC) in the presence of Mn2+ at a concentration of 200 uM; Na is Not Active.

Structure (SMILES)	IC50 [1] [µM]	CC50 [3] [µM]	inhibition [8]	inhibition [9]	further results
CC1(C)CC2(CC(C)(C)c3cc(Br)c(O)cc32)c2cc(O)c(Br)cc21	> 80	4			Inhibition of DNA cleavage and religation [2]: inactive; Inhibition of DNA relaxation [4]: inactive; NA [5]: inactive
CC1(C)CC2(CC(C)(C)c3cc([N+](=O)[O-])c(O)cc32)c2cc(O)c([N+](=O)[O-])cc21	> 80	198	inactive	inactive	inhibition [6]: inactive; inhibition [7]: inactive; inhibition [10]: inactive
CC1(C)CC2(CC(C)(C)c3cc(C=O)c(O)cc32)c2cc(O)c(C=O)cc21	> 80	4		inactive	
CC1(C)CC2(CC(C)(C)c3ccc(O)c(NC(N)=O)c32)c2cc(O)c(NC(N)=O)cc21 (stereo not drawn)	> 80	60			Inhibition of DNA cleavage and religation [2]: inactive; Inhibition of DNA relaxation [4]: inactive
CC1(C)CC2(CC(C)(C)c3cc(I)c(O)cc32)c2cc(O)c(I)cc21	> 80	< 20			Inhibition of DNA cleavage and religation [2]: inactive; Inhibition of DNA relaxation [4]: inactive; NA [5]: inactive
CC1(C)CC2(CC(C)(C)c3ccc(O)c([N+](=O)[O-])c32)c2cc(O)c([N+](=O)[O-])cc21 (stereo not drawn)	> 80	41	inactive	inactive	
CC1(C)CC2(CC(C)(C)c3c(Br)c(O)c(O)c(Br)c32)c2c(Br)c(O)c(O)c(Br)c21	> 80	18	inactive		IC50 [11]: 50 µM
CC1(C)CC2(CC(C)(C)c3cc(NC(N)=O)c(O)cc32)c2cc(O)c(NC(N)=O)cc21	> 80	53			NA [12]: inactive; NA [13]: inactive; NA [5]: inactive; NA [14]: inactive; NA [15]: inactive
CC1(C)CC2(CC(C)(C)c3ccc(OS(=O)(=O)O)cc32)c2cc(OS(=O)(=O)O)ccc21	> 80	> 400		inactive	
CC1(C)CC2(CC(C)(C)c3ccc(O)cc32)c2cc(O)ccc21	> 80	< 20			NA [14]: inactive; NA [16]: inactive
Cc1cc2c(cc1O)C1(CC2(C)C)CC(C)(C)c2cc(C)c(O)cc21	> 80	10			Inhibition of DNA cleavage and religation [2]: inactive; NA [12]: inactive; NA [17]: inactive; Inhibition of DNA relaxation [4]: inactive; NA [5]: inactive
CC1(C)CC2(CC(C)(C)c3cc(OS(=O)(=O)O)c(OS(=O)(=O)O)cc32)c2cc(OS(=O)(=O)O)c(OS(=O)(=O)O)cc21	> 80	134		inactive	IC50 [8]: 123 µM
CC1(C)CC2(CC(C)(C)c3c(Br)c(OS(=O)(=O)O)c(OS(=O)(=O)O)c(Br)c32)c2c(Br)c(OS(=O)(=O)O)c(OS(=O)(=O)O)c(Br)c21	> 80	207			IC50 [11]: 75 µM
CC1(C)CC2(CC(C)(C)c3cc([N+](=O)[O-])c(O)c([N+](=O)[O-])c32)c2cc(O)c([N+](=O)[O-])cc21 (stereo not drawn)	> 80	41		inactive	IC50 [8]: 200 µM
CC1(C)CC2(CC(C)(C)c3ccc(O)c(N)c32)c2cc(O)c(N)cc21 (stereo not drawn)	> 80	3	inactive	inactive	inhibition [6]: inactive; inhibition [7]: inactive; inhibition [10]: inactive
CC1(C)CC2(CC(C)(C)c3cc(Br)c(OS(=O)(=O)O)cc32)c2cc(OS(=O)(=O)O)c(Br)cc21	> 80	50		inactive	inhibition [6]: inactive; inhibition [7]: inactive; inhibition [10]: inactive
CC1(C)CC2(CC(C)(C)c3cc(N)c(O)cc32)c2cc(O)c(N)cc21	> 80	47	inactive	inactive	inhibition [6]: inactive; inhibition [7]: inactive
CC1(C)CC2(CC(C)(C)c3cc(O)c(O)cc32)c2cc(O)c(O)cc21	> 80	65	inactive	inactive	
CC1(C)CC2(CC(C)(C)c3cc(S(=O)(=O)O)c(O)cc32)c2cc(O)c(S(=O)(=O)O)cc21	> 80	> 600	inactive	inactive	inhibition [6]: inactive; inhibition [7]: inactive

— ChEMBL document CHEMBL1133186, “A new class of HIV-1 integrase inhibitors: the 3,3,3', 3'-tetramethyl-1,1'-spirobi(indan)-5,5',6,6'-tetrol family” (J Med Chem, 2000)
